The structures appear in SMILES notation. Calls of active or inactive are those of the source.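 Rule for the calls, unless noted: active = inhibition above 20% together with a positive visual image hit; inconclusive = visual image hit but inhibition not above 20%; inactive = no visual image hit.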

A short description of assay [1]: inhibitors of TNFa-induced NFkB p65 translocation, primary screen, imaging, HUVEC, MLSMR starter and 10KST1 sets (AID 438).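 For inhibition: signal is the nuclear over cytoplasmic p65 intensity ratio per well.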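 Note: compound added about 3h40 before a 20 min TNFalpha stimulation.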 The settings on record: HUVEC TNFa-induced p65 nuclear translocation; cell count: measured here: nuclei count (cytotoxicity indicator), at 2.08 µM; inhibition: at 2 µM, stronger effect = higher value, 0% TNFa-plus-vehicle, 100% no-TNFa wells.
Assay [2] is described as follows: endothelial E-selectin expression blockers – imaging, HUVEC, immunofluorescence, MLSMR starter and 10KST1 sets, primary screen (AID 487;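 active = visually confirmed hit in the image check and inhibition above 20%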;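 for inhibition: signal is fraction of cell area covered by stained E-selectin grains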;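 for nuclei count: 100% = median nuclei count of all wells on the same plate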). The settings on record: HUVEC TNFalpha-induced E-selectin immunofluorescence imaging, at 2 µM; inhibition: stronger effect = higher value; nuclei count: measured here: cell number, toxicity.
Assay [3] is described as follows: Primary imaging screen for DUSP6 inhibitors that restore phospho-Erk in transfected HeLa cells, chemical complementation (AID 609;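 active = compounds giving at least 50% inhibition in the cell-based MKP-3 phosphatase rescue imaging test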;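 for inhibition: phospho-Erk level distribution per well compared with pooled transfected vehicle control wells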). The settings on record: HeLa MKP-3 transfected, phospho-Erk imaging KS statistic, at 10 µM, cells stimulated with TPA for 15 min.
For assay [4], the target named is Dual specificity protein phosphatase 6 (Homo sapiens) (UniProt Q16828). Described as above. The settings on record: HeLa MKP-3 transfected, phospho-Erk imaging KS statistic; at 10 µM; stronger effect = higher value; cells stimulated with TPA for 15 min.
Chain of Dual specificity protein phosphatase 6 (Homo sapiens) (Q16828 whole entry, looked up): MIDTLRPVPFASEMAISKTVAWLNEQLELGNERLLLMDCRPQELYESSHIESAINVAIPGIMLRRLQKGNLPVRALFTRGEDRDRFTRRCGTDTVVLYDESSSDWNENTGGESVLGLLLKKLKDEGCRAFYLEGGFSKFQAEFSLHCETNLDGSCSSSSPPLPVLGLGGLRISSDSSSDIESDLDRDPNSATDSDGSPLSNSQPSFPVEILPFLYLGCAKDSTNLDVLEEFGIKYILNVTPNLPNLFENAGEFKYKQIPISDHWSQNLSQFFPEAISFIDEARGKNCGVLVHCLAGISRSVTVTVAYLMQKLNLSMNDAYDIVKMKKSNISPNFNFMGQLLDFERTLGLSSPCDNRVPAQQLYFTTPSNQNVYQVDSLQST
The target in assay [5] is Voltage-gated potassium channel subunit beta-2 (Rattus norvegicus) (UniProt P62483). As to the kind of experiment: inhibitors of rat Kvbeta2 reductase activity – biochemical, NADPH fluorescence, primary screen (AID 622;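 active = fluorescence slope higher than the sample average by over 3 SD, cut at about -0.22 in these data, passing the limit was not always enough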;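 note: slope of raw intensity against log time taken from 70 to 1610 s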). As to conditions: recombinant KvBeta, 4-cyanobenzaldehyde reduction, at 10 µM, stronger effect = higher value.
Chain of Voltage-gated potassium channel subunit beta-2 (Rattus norvegicus) (P62483 whole entry, looked up): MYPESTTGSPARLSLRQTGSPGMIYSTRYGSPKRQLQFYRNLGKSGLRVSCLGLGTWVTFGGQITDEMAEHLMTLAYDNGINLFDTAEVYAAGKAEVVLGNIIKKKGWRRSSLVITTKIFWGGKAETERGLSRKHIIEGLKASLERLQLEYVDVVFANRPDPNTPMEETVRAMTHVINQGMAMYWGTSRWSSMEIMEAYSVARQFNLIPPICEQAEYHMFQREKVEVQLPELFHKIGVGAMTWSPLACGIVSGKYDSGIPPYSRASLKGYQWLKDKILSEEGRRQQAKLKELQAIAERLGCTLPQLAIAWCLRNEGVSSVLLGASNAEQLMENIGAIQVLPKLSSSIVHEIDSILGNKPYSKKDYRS
Assay [6] shares this target. The experiment in a line: enhancers of rat Kvbeta2 NADPH turnover – biochemical, NADPH fluorescence, primary screen (AID 623;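 active = NADPH fluorescence slope more negative than the mean of all samples by about 3 SD, 99.7% confidence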;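 note: fluorescence intensity change per second fitted from 20 to 320 s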). The settings on record: Recombinant KvBeta, NADPH fluorescence decrease slope, 10 min; at 10 µM; stronger effect = lower value.
The target of assay [7] is Alpha-2C adrenergic receptor (Homo sapiens) (UniProt P18825). As to the kind of experiment: compounds altering alpha2C-coupled GIRK flux – cell-based, HEK293 alpha2C/GIRK1/2, thallium flux, primary screen (AID 624;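 active = fluorescence slope after compound addition differing from the mean of all screened samples at 99.7% confidence, in either direction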;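 note: slope of fluorescence ratio to pre-addition baseline per second over 15 to 24 s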). As to conditions: thallium flux BTC fluorescence, at 10 µM, actives lie on both sides.
Chain of Alpha-2C adrenergic receptor (Homo sapiens) (P18825 whole entry, looked up): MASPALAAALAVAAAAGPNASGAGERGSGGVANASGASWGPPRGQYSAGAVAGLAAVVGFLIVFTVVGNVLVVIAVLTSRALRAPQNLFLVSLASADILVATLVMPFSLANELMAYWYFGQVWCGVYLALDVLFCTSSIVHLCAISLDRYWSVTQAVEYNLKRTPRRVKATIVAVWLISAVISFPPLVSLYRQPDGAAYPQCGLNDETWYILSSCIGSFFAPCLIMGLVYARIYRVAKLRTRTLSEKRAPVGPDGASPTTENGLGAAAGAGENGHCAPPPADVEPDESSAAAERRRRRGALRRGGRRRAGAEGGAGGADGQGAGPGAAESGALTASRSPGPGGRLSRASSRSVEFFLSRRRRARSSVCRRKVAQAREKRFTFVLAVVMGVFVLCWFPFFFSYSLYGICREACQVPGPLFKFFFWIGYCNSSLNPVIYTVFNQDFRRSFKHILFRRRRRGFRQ
Assay [8] is described as follows: inhibitors of larval lipid processing in zebrafish, primary screen, whole organism, PED6 fluorescence, gall bladder and intestine (AID 686;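 active = a full or partial loss of lipid-probe fluorescence in the fish gall bladder, intestine or both, judged by eye; inactive = no fluorescence loss, or compound toxic to the fish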;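 note: larvae 5 to 7 days old with five fish per well; signal comes from phospholipase A2 cleavage of quenched PED6 carried via bile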). As to conditions: Zebrafish larvae PED6 lipid processing, fluorescence scoring; screened at 20 µM (by protocol). Put shortly: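 Incubation: overnight exposure of larvae to compound plus PED6 / Test system: live zebrafish larvae aged 5-7 days, whole organism / Amount: 5 larvae per well / Read-out basis: visual per-well fluorescence inhibition score / Signal: visual fluorescence microscopy scoring of gall bladder, gut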

A short description of assay [9]: loss of swimming-algae plug formation – whole organism, Chlamydomonas reinhardtii, WT vs cilia-less mutant, absorbance, 96-well, primary screen (AID 463189;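 active = inhibition at or above 50% relative to wild type and mutant plate controls; inactive = inhibition below 50%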;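 note: 0% = wild type cc124 cells in DMSO and 100% = ciliumless bld1 mutant cells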). The settings on record: Chlamydomonas reinhardtii gravitaxis, OD600 absorbance, 2 days; at 10 µM; stronger effect = higher value.
Setting [10] is: measured here: cell density z-score.
Setting [11] is: measured here: nuclear c-Myc green intensity z-score.
The mark [12] stands for this setting: measured here: nuclear pErk red intensity z-score, stronger effect = higher value.

Take `CCCCCCOC(=O)CCn1[nH]c(=O)c2ccccc2c1=O`: in [1], the cell count stood at 547. The inhibition in [1] is -12.2% (inactive); in assay [2], -119% (inactive); in assay [4], 7.93% (inactive); in [9], 27.6% (inactive). The same compound displayed a nuclei count in assay [2] of 136%. The figures for the z-score in [3] (setting [10]), in [3] (setting [11]) and in [3] (setting [12]) were 0.183, -0.855 and 0.203, respectively. For the same compound, in assay [5], the fluorescence slope was -0.492 (inactive). The NADPH fluorescence slope in [6] is -6.3e-05 (inactive). In addition, the slope in [7] is 0.0065 (inactive). In addition, the result in [8] was inactive.
For `Cn1c2c(c(=O)n(C)c1=O)C(NC(=O)c1cccs1)(C(F)(F)F)C(=O)N2` (centres undefined), the cell count in assay [1] amounted to 497. Besides, the inhibition in assay [1] is 3.5% (inactive); in assay [2], -80.8% (inactive); in assay [4], 8.76% (inactive); in assay [9], 24.7% (inactive). In [2], the nuclei count worked out at 147%. Also, the figures for the z-score in assay [3] (setting [10]), in [3] (setting [11]) and in assay [3] (setting [12]) were 1.78, -0.706 and -0.81, respectively. In assay [5], the fluorescence slope is -0.537 (inactive). In addition, in [6], the NADPH fluorescence slope is -9.1e-06 (inactive). Moreover, the slope in assay [7] was 0.00621 (inactive). The compound was classed as inactive in assay [8].
`O=C(Nc1nc(=O)c2ccccc2s1)c1ccccc1`: the cell count in [1] stood at 647. In addition, the inhibition in [1] was 5.5% (inactive); in assay [2], -58.7% (inactive); in assay [4], 9.61% (inactive); in [9] it was 13.1% (inactive). The nuclei count in assay [2] was 158%. The figures for the z-score in [3] (setting [10]), in [3] (setting [11]) and in assay [3] (setting [12]) were 0.159, -0.389 and 0.0783, respectively. Also, in assay [5], the fluorescence slope was -0.505 (inactive). In [6], the NADPH fluorescence slope is -4.5e-05 (inactive). For the same compound, the slope in [7] is 0.00905 (active). The compound was classed as inactive in assay [8].
Consider `Cc1cccc(C)c1NC(=O)CSCC(=O)c1ccc(O)c(O)c1`, for which the cell count in assay [1] worked out at 364. Further, the inhibition in assay [1] is -4.2% (inactive); in assay [2] it was -100% (inactive); in assay [4], 24.7% (inactive); in assay [9], -8.43% (inactive). This compound came in with a nuclei count in assay [2] of 158%. In addition, the z-score was 0.118 in assay [3] (setting [10]), 0.467 in assay [3] (setting [11]) and 0.0935 in assay [3] (setting [12]). Also, in assay [5], the fluorescence slope was -0.4 (inactive). For the same compound, the NADPH fluorescence slope in [6] is -6.4e-05 (inactive). Moreover, the slope in assay [7] was 0.00773 (inactive). The call in assay [8] was inactive.
On to `N#CC1=C(SCC(=O)c2ccc(Br)cc2)NC2=C(C(=O)CCC2)C1c1ccco1` (centres undefined), for which the cell count in [1] turned out to be 383. In addition, the inhibition is -10.4% (inactive) in assay [1], -96.6% (inactive) in assay [2], -8.59% (inactive) in assay [4] and 3.41% (inactive) in assay [9]. Besides, in [2], the nuclei count came out at 179%. Moreover, the z-score in assay [3] (setting [10]) is 0.687; in assay [3] (setting [11]), -1.61; in assay [3] (setting [12]) it was 1.14. Further, the fluorescence slope in assay [5] was -0.399 (inactive). Also, the NADPH fluorescence slope in [6] was -0.000128 (inactive). Further, in [7], the slope was 0.00589 (inactive). Also, in assay [8], the compound was called inactive.
Consider `CC(C)c1cc(NCCN2CCOCC2)n2c(nc3ccccc32)c1C#N`, for which the cell count in [1] was found to be 530. The inhibition in [1] is -16.7% (inactive); in assay [2] it was -13.5% (inactive); in assay [4] it was 10.1% (inactive); in [9] it was -6.96% (inactive). Moreover, the nuclei count in [2] came to 100%. Also, the z-score in assay [3] (setting [10]) is 0.71; in assay [3] (setting [11]) it was 0.53; in assay [3] (setting [12]), -0.442. Further, in assay [5], the fluorescence slope is -0.493 (inactive). The NADPH fluorescence slope in assay [6] is -8.7e-06 (inactive). In assay [7], the slope is 0.00455 (inactive). Also, in assay [8], the compound was called inactive.
In the case of `N#Cc1c(N)sc(=S)c2c1CCCCC2`, in assay [1], the cell count came to 560. Also, the inhibition in assay [1] is -3.2% (inactive); in [2] it was -130% (inactive); in assay [4], -0.608% (inactive); in [9], 6.84% (inactive). Also, the nuclei count in [2] amounted to 180%. For the same compound, the z-score was -0.472 in assay [3] (setting [10]), -0.421 in assay [3] (setting [11]) and 0.0305 in [3] (setting [12]). The fluorescence slope in assay [5] is -0.339 (inactive). In addition, the NADPH fluorescence slope in [6] is 2.8e-06 (inactive). For the same compound, the slope in [7] was 0.00229 (inactive). The call in assay [8] was inactive.
In the case of `C/C=C/c1ccccc1OCc1ccc(C(=O)O)o1`, the cell count in assay [1] came to 540. The inhibition in [1] is -2.1% (inactive); in assay [2], 9.9% (inactive); in assay [4], 0.671% (inactive); in assay [9], -4.22% (inactive). The same compound yielded a nuclei count in assay [2] of 98.3%. The figures for the z-score in assay [3] (setting [10]), in assay [3] (setting [11]) and in assay [3] (setting [12]) were -2.68, 0.479 and 0.66, respectively. Besides, the fluorescence slope in assay [5] was -0.571 (inactive). Besides, the NADPH fluorescence slope in assay [6] was -6.2e-05 (inactive). Besides, the slope in [7] was 0.00529 (inactive). The outcome in assay [8] was inactive.

What is called inhibition is the drop in the measured response relative to a control, in per cent.
